Measurements gathered from unrelated publications.
Compare with care: the assays were run in different laboratories.
Transmembrane protease serine 6: Transmembrane protease serine 6 (Homo sapiens, UniProt Q8IU80)
AGTR1: Type-1 angiotensin II receptor (AGTR1, Homo sapiens, UniProt P30556)
MTOR: Serine/threonine-protein kinase mTOR (MTOR, Homo sapiens, UniProt P42345)
SRPK3: SRSF protein kinase 3 (SRPK3, Homo sapiens, UniProt Q9UPE1)
AVPR2: Vasopressin V2 receptor (AVPR2, Homo sapiens, UniProt P30518)

CCCCCCCCCCCC(=O)OC[C@@H](COP(=O)(O)OCCNC(=O)c1ccc(Cn2c(=O)[nH]c3c(N)nc(OCCOC)nc32)cc1)OC(=O)CCCCCCCCCCC
inhibition (Neuropeptide Y receptor type 1 (NPY1R, Homo sapiens, UniProt P25929); ligand displacement; radioligand; 10 µM): 11%

CN1CCN(CCCCOc2ccc3occc(=O)c3c2)CC1
inhibition (Transmembrane protease serine 6; enzyme activity; inhibitor; fluorescence; 10 µM): 11%

CC(C)C[C@H](NC(=O)[C@H](Cc1ccccc1)NC(=O)c1cnccn1)B(O)O
inhibition (Neutrophil elastase (ELANE, Homo sapiens, UniProt P08246); enzyme activity; inhibitor; 33 µM): 36.1%

COCc1c(-c2cc3cc(C)cc(OC)c3s2)c2c(N)ncnn2c1CN1CCNC(=O)C1
inhibition (AGTR1; ligand displacement; radioligand; 10 µM): 9%

CN(CCN1CCC(OC(=O)Nc2ccccc2-c2ccccc2)CC1)C(=O)c1ccc(CN2CCC(C(N)=O)CC2)cc1
inhibition (AGTR1; ligand displacement; radioligand; 1 µM): 3%

C#Cc1n[nH]c2c(-c3cn(C(C)c4ccccn4)c(=O)[nH]c3=O)cc(F)cc12 (centres unmarked)
inhibition (MTOR; enzyme activity; inhibitor; 1 µM): -1.6%

Cc1ncc(C)n2nc(/C=C/c3nc(N4CCCC4)cc(N4CCOCC4)n3)nc12
inhibition (Beta-secretase 1 (BACE1, Homo sapiens, UniProt P56817); enzyme activity; inhibitor; 10 µM): 4%

C[C@@H]1CCCN1CCCCOc1ccc2occc(=O)c2c1
inhibition (Transmembrane protease serine 6; enzyme activity; inhibitor; fluorescence; 10 µM): 10%

Cc1ccc2nc(N3C(=O)C(O)=C(C(=O)OC(C)(C)C)C3c3ccc(-c4ccc(Cl)cc4)o3)sc2c1 (centres unmarked)
inhibition (UDP-N-acetylenolpyruvoylglucosamine reductase (murB, Escherichia coli K-12, UniProt P08373); enzyme activity; inhibitor; 20 µM): 46%

COCCN(CCOC)C(=O)[C@@]12C[C@@H]1[C@@H](n1cnc3c(NC(C4CC4)C4CC4)nc(Cl)nc31)[C@H](O)[C@@H]2O
inhibition (Adenosine receptor A3 (ADORA3, Homo sapiens, UniProt P0DMS8); ligand displacement; radioligand; 10 µM): 30%

C#Cc1n[nH]c2c(-c3cn([C@@H](C)c4ccccc4)c(=O)[nH]c3=O)cc(F)cc12
inhibition (MTOR; enzyme activity; inhibitor; 0.1 µM): 6.8%

Cn1cc(-c2cc(F)cc(N3CCn4c(cc5c4CCCC5)C3=O)c2CO)cc(Nc2ccc(N3CCN(C4COC4)CC3)cn2)c1=O
inhibition (SRPK3; enzyme activity; inhibitor; 0.1 µM): 15%

COc1ccc(S(=O)(=O)N2CCCCC2)cc1C
inhibition (AGTR1; ligand displacement; radioligand; 10 µM): < 30%

CC(C)CC(CC(=O)NO)N=[N+]=[N-] (centres unmarked)
inhibition (Endoplasmic reticulum aminopeptidase 2 (ERAP2, Homo sapiens, UniProt Q6P179); enzyme activity; inhibitor; fluorescence; 300 µM): 21%

CCN(CC)CCCC[C@H](NC(=O)[C@H](CC(C)C)NC(=O)[C@H](C)NC(=O)[C@H](Cc1ccccc1)NC(=O)c1ccc(C(C)(C)C)cc1)C(=O)N[C@@H](CO)C(=O)OC
inhibition (AGTR1; ligand displacement; radioligand; 10 µM): -4%

O=C(Nc1cccnn1)N1CCN([C@@H]2CCOc3cc(C(F)(F)F)ccc32)CC1
inhibition (AVPR2; cell-free assay; 20 µM): -4%

c1ccc(C(NCCNC(c2ccccc2)c2ccccc2)c2ccccc2)cc1
inhibition (AVPR2; cell-free assay; 10 µM): 29%

Cn1cc(-c2cccc(N3CCc4c(sc5c4CC(C)(C)C5)C3=O)c2CO)cc(Nc2ccncn2)c1=O
inhibition (SRPK3; enzyme activity; inhibitor; 1 µM): 9%

O=c1ccoc2ccc(OCCCCN3CCCCC3)cc12
inhibition (Transmembrane protease serine 6; enzyme activity; inhibitor; fluorescence; 10 µM): 12%

C[C@H](C(=O)N[C@H]1COc2ccccc2[C@@H]1S(C)(=O)=O)c1ccc(F)cc1
inhibition (AVPR2; cell-free assay; 10 µM): 3%
